Measurements from ChEMBL document CHEMBL1649070, “Virtual screening identification of nonfolate compounds, including a CNS drug, as antiparasitic agents inhibiting pteridine reductase” (J Med Chem, 2011).
≈ marks a conversion by molar mass, not a printed value. Calls of active or inactive are those of the source. The calls are words filed in the database; no cut-off is given here.

target: Bifunctional dihydrofolate reductase-thymidylate synthase (Leishmania major) (UniProt P07382); assay: Inhibition of Leishmania major DHFR at 50 uM; conditions: not given
Sequence (P07382 whole entry, looked up): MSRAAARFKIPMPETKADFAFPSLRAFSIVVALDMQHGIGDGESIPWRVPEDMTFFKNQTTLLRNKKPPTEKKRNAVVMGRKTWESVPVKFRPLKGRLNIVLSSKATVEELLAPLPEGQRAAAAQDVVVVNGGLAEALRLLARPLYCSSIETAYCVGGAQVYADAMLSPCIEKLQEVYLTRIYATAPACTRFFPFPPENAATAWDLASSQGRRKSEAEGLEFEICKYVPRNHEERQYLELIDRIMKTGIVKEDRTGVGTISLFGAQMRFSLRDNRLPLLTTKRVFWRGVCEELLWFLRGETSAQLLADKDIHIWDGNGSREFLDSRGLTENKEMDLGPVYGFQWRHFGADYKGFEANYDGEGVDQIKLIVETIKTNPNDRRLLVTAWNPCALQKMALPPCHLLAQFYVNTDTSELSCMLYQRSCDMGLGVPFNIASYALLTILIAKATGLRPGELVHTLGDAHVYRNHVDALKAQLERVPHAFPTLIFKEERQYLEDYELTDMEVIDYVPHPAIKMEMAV
How it was run: (§1)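 NADPH oxidation followed at 340 nm. Compounds in DMSO, screened at a single concentration between 25 μM and 1 mM. Measurements run in triplicate.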

Compound	inhibition
O=C(CN1C(=O)c2ccccc2C1=O)Nc1nnc(CN2C(=O)c3ccccc3C2=O)s1	inactive
O=C(c1ccc(O)cc1)c1ccc(F)cc1	inactive
Nc1nnc(CCC(=O)c2ccc(Cl)cc2)s1	inactive

target: T1, Dihydrofolate reductase (Homo sapiens) (UniProt P00374); assay: Inhibition of human DHFR at 50 uM; conditions: not given; how it was run: as §1
T1 sequence (whole entry): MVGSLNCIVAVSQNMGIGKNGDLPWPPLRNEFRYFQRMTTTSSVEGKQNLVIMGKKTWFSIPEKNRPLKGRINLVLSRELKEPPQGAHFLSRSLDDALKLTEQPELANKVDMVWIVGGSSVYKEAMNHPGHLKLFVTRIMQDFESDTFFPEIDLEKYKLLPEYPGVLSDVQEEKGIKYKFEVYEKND

Compound	inhibition
O=C(CN1C(=O)c2ccccc2C1=O)Nc1nnc(CN2C(=O)c3ccccc3C2=O)s1	inactive
O=C(c1ccc(O)cc1)c1ccc(F)cc1	inactive
Nc1nnc(CCC(=O)c2ccc(Cl)cc2)s1	inactive

tested on: Leishmania mexicana; assay: Antileishmanial activity against Leishmania mexicana MHOM/BZ/84/BEL46 assessed as growth at 50 ug/ml by Alamar blue assay; format: functional; conditions: not given
How it was run: (§2)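 Promastigotes grown in SDM-79, pH 7.3, with 15% heat-inactivated FCS at 28 C in 5% CO2, then seeded at 1 × 10^6 parasites/mL. Each compound tested alone at 50 μg/mL in duplicate as a control for the combination experiments; DMSO below 1% final. After 72 h at 28 C, Alamar Blue added for 4 h; fluorescence read at ex 530 / em 590 nm. Growth expressed as percentage of untreated cultures.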

Compound	growth, % of control at 50 µg/mL
CCc1nc(N)nc(N)c1-c1ccc(Cl)cc1 [PYRIMETHAMINE]	102%

tested on: Leishmania major; assay: Antileishmanial activity against Leishmania major MHOM/SU/73/5-ASKH assessed as growth at 50 ug/ml by Alamar blue assay; format: functional; conditions: not given; how it was run: as §2

Compound	growth, % of control at 50 µg/mL
CCc1nc(N)nc(N)c1-c1ccc(Cl)cc1 [PYRIMETHAMINE]	68%

tested on: not listed separately; assay: Cytotoxicity against human MRC5 cells after 72 hrs by Alamar blue assay; format: cell-based; conditions: read-out: ED50

Compound	CC50 at 72 h
Nc1nnc(-c2ccc3nn[nH]c3c2)s1	51.5 µg/mL (≈ 236 µM)
CCc1nc(N)nc(N)c1-c1ccc(Cl)cc1 [PYRIMETHAMINE]	16.2 µg/mL (≈ 65.3 µM)

tested on: not listed separately; assay: Solubility of the compound at pH 7.4; format: physicochemical; conditions: buffer

Compound	solubility
Nc1nnc(-c2ccc3nn[nH]c3c2)s1	2500 µM (≈ 546 µg/mL)
Nc1nnc(-c2cccc(NS(=O)(=O)c3cccc([N+](=O)[O-])c3)c2)s1	24 µM (≈ 9.06 µg/mL)
N#Cc1ccc(-c2nnc(N)s2)cc1	390 µM (≈ 78.9 µg/mL)
Nc1nnc(CCCC(=O)c2ccccc2)s1	780 µM (≈ 193 µg/mL)
NCCc1ccc(-c2nnc(N)s2)cc1	210000 µM (≈ 46300 µg/mL)
Nc1nnc(CCCl)s1	42000 µM (≈ 6870 µg/mL)
Nc1nnc(-c2cccc(NS(=O)(=O)c3ccc([N+](=O)[O-])cc3)c2)s1	19 µM (≈ 7.17 µg/mL)
CCC(C)c1nnc(N)s1 (stereo not drawn)	22000 µM (≈ 3460 µg/mL)
Nc1nnc(-c2ccncc2)s1	13000 µM (≈ 2320 µg/mL)
CCOc1ccc(-c2nnc(N)s2)cc1	440 µM (≈ 97.4 µg/mL)
Nc1nnc(CC2NC(=O)NC2=O)s1 (stereo not drawn)	87000 µM (≈ 18600 µg/mL)
Nc1nnc(-c2ccco2)s1	13000 µM (≈ 2170 µg/mL)
Nc1nnc(-c2ccccc2)s1	2000 µM (≈ 354 µg/mL)
Nc1nnc(CN2C(=O)c3ccccc3C2=O)s1	1300 µM (≈ 338 µg/mL)
Nc1nnc([C@@H](O)c2ccccc2)s1	3700 µM (≈ 767 µg/mL)
Nc1nnc(CCc2ccccc2)s1	1300 µM (≈ 267 µg/mL)
Nc1nnc(CCOc2ccc(Cl)cc2)s1	240 µM (≈ 61.4 µg/mL)
Cc1ccc(-c2nnc(N)s2)cc1C	420 µM (≈ 86.2 µg/mL)
Cc1cc(C)cc(-c2nnc(N)s2)c1	400 µM (≈ 82.1 µg/mL)
Nc1nnc(-c2cccc([N+](=O)[O-])c2)s1	530 µM (≈ 118 µg/mL)
Cc1nnc(N)s1	210000 µM (≈ 24200 µg/mL)
Nc1nnc(CCC(=O)c2ccc(Cl)cc2)s1	210 µM (≈ 56.2 µg/mL)

tested on: not listed separately; assay: Lipophilicity, log D of the compound in octanol buffer at pH 7.4; format: physicochemical; conditions: not given

Compound	logD
Nc1nnc(-c2ccc3nn[nH]c3c2)s1	0.38
Nc1nnc(-c2cccc(NS(=O)(=O)c3cccc([N+](=O)[O-])c3)c2)s1	2.36
N#Cc1ccc(-c2nnc(N)s2)cc1	1.68
Nc1nnc(CCCC(=O)c2ccccc2)s1	1.76
NCCc1ccc(-c2nnc(N)s2)cc1	-0.69
Nc1nnc(CCCl)s1	0.44
Nc1nnc(-c2cccc(NS(=O)(=O)c3ccc([N+](=O)[O-])cc3)c2)s1	2.43
CCC(C)c1nnc(N)s1 (stereo not drawn)	1.25
Nc1nnc(-c2ccncc2)s1	0.77
CCOc1ccc(-c2nnc(N)s2)cc1	2.73
Nc1nnc(CC2NC(=O)NC2=O)s1 (stereo not drawn)	-1.74
Nc1nnc(-c2ccco2)s1	0.82
Nc1nnc(-c2ccccc2)s1	2.03
Nc1nnc(CN2C(=O)c3ccccc3C2=O)s1	0.22
Nc1nnc([C@@H](O)c2ccccc2)s1	1
Nc1nnc(CCc2ccccc2)s1	2.03
Nc1nnc(CCOc2ccc(Cl)cc2)s1	2.44
Cc1ccc(-c2nnc(N)s2)cc1C	2.95
Cc1cc(C)cc(-c2nnc(N)s2)c1	2.95
Nc1nnc(-c2cccc([N+](=O)[O-])c2)s1	1.94
Cc1nnc(N)s1	-0.16
Nc1nnc(CCC(=O)c2ccc(Cl)cc2)s1	2.2

target: T2, Pteridine reductase 1 (Leishmania major) (UniProt Q01782); assay: Inhibition of Leishmania major PTR1 at 5 uM; conditions: not given
T2 sequence (whole entry): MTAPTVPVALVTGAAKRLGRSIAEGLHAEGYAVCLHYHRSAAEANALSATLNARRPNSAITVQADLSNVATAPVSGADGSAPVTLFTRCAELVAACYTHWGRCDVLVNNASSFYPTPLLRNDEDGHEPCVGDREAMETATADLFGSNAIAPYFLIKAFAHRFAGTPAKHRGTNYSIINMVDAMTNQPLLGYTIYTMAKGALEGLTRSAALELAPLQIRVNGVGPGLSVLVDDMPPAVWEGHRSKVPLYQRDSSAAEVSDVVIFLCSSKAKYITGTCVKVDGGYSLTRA
How it was run: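 Compounds dissolved in DMSO and screened at a single 5 μM concentration; DMSO kept below 1%. Measurements run in triplicate.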

Compound	inhibition
NCCc1ccc(-c2nnc(N)s2)cc1	inactive
O=C(CN1C(=O)c2ccccc2C1=O)Nc1nnc(CN2C(=O)c3ccccc3C2=O)s1	inactive

Now from value to compound:

inhibition	Compound
inactive	Nc1nnc(-c2cccc(NS(=O)(=O)c3cccc([N+](=O)[O-])c3)c2)s1
inactive	N#Cc1ccc(-c2nnc(N)s2)cc1
inactive	Nc1nnc(CCCC(=O)c2ccccc2)s1
inactive	Nc1nnc(-c2cccc(NS(=O)(=O)c3ccc([N+](=O)[O-])cc3)c2)s1
inactive	CCC(C)c1nnc(N)s1 (stereo not drawn)
inactive	Nc1nnc(-c2ccncc2)s1
inactive	CCOc1ccc(-c2nnc(N)s2)cc1
inactive	Cc1ccc(C(=O)Nc2nnc(-c3ccc(C)c(C)c3)s2)cc1C
inactive	Nc1nnc(CC2NC(=O)NC2=O)s1 (stereo not drawn)
inactive	Nc1nnc(-c2ccco2)s1
inactive	Nc1nnc(-c2ccccc2)s1
inactive	Nc1nnc(CN2C(=O)c3ccccc3C2=O)s1
inactive	Nc1nnc([C@@H](O)c2ccccc2)s1
inactive	Nc1nnc(CCc2ccccc2)s1
inactive	Nc1nnc(CCOc2ccc(Cl)cc2)s1
inactive	Cc1ccc(-c2nnc(N)s2)cc1C
inactive	Cc1cc(C)cc(-c2nnc(N)s2)c1
inactive	Nc1nnc(-c2cccc([N+](=O)[O-])c2)s1
inactive	Cc1nnc(N)s1
inactive	O=C(Nc1nnc(-c2ccncc2)s1)c1ccncc1
inactive	Nc1nnc(CCC(=O)c2ccc(Cl)cc2)s1

target: T2, Pteridine reductase 1 (Leishmania major); conditions: at 500 µM

Compound	inhibition
Nc1cccc2c1C(=O)c1ccccc1-2	inactive
O=C1Cc2ccc(F)cc2N1	inactive
O=C(O)CCNC(=O)c1ccc([N+](=O)[O-])cc1	inactive
Cc1cc(=O)n(C)c2ccccc12	inactive
COc1ccc(C(C)=O)cc1CCl	inactive
Cn1cc(C(=O)O)c2ccccc21	inactive
CC(=O)c1cccc(O)c1	inactive
Cc1cccc2cc[nH]c12	inactive
CN1CCOc2cc(C=O)ccc21	inactive
Cc1ccc(C=O)cc1F	inactive
N#C/C=C(/N)N1CCCC1	inactive
O=c1[nH]c2c(Cl)cccc2s1	inactive
NC(=O)C1=C2CCCc3cccc(c32)C1=O	inactive
Nc1ccc(F)c(F)c1N	inactive
O=C1CCCN1c1ccccc1	inactive
Fc1cccc(-n2ccnc2)c1	inactive
NNc1cccc(F)n1	inactive

Compound	inhibition
CN(C)c1ccc(C=O)cc1C#N	inactive
O=C(CO)c1ccc(Cl)cc1	inactive
CN(C)C1=C2C=CC=C2C(=O)C1	inactive
CC(=O)n1cc(C=O)c2ccccc21	inactive
Clc1cccc(-n2ccnc2)c1	inactive
C=CCc1cc(OC)c(O)cc1C=O	inactive
c1ccc2cnncc2c1	inactive
CCOc1ccc(CO)cc1	inactive
C#CCn1cc(C(=O)O)c(=O)c2cc(F)c(Cl)cc21	inactive
OCc1ccc2[nH]ccc2c1	inactive
O=Cc1ccc2c(c1)CCO2	inactive
COc1ccc2c(c1)c(C=O)cn2C	inactive
NCCc1ccc(N)cc1	inactive
O=C(O)c1ccc2cc[nH]c2c1	inactive
Nc1ccc(Cl)cc1C=O	inactive
O=Cc1ccc(O)cc1F	inactive
COc1ccc(N2CCCC2=O)cc1	inactive

Further lines, results first:

inhibition	Compound
inactive	Cc1ccc(C(=N)N)cc1
inactive	Nc1cc(-c2ccccc2)n[nH]1
inactive	Cc1cccc(-c2nnn[nH]2)c1
inactive	Nc1cc(F)ccc1O
inactive	Cc1nnsc1SC(C)C
inactive	Nc1ccnc2ccccc12
inactive	CCn1nc(C)cc1N
inactive	CC(=O)c1ccc(C#N)s1
inactive	Nc1ccc(F)c(N)c1
inactive	Nc1cc(O)c2ccccc2n1
inactive	Nc1nc(-c2ccc(Cl)cc2)cs1
inactive	C/C(=N\N)c1ccc(C)cc1
